Experimental data reported in the EternaBench riboswitch data.

Test system: MS2 coat protein
Assay: apparent Kd, MS2 coat protein; higher = weaker binding; RNA-MaP array; tryptophan 2.4 mM where present
In short: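 The titrant was SNAP-549-labelled MS2 coat protein, run from 0.7 or 1.5 nM in doubling steps to 3 µM. It was applied to designs transcribed by stalled E. coli RNA polymerase on Illumina sequencing-chip clusters, without ligand first and then with constant ligand, in 100 mM Tris-HCl pH 7.5, 80 mM KCl, 4 mM MgCl2, BSA, DTT, yeast tRNA and Tween-20. The apparent Kd is the median of filtered per-cluster binding-curve fits, with green signal normalised to red-channel RNA signal and control-cluster median Fmax.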

[1] = designed as: ON switch for tryptophan, no ligand
[2] = ligand present: tryptophan, designed as: ON switch for tryptophan
[3] = designed as: OFF switch for tryptophan, no ligand
[4] = ligand present: tryptophan, designed as: OFF switch for tryptophan

Row | Sequence | apparent Kd [1] | apparent Kd [2] | apparent Kd [3] | apparent Kd [4]
1 | CUACAUUUGUAGAAACCGGUCAACAAUAAUCGAGGACCGGUACGGCCGCCACUCGAUGUGUUAUACACAUGAGGAUCACCCAUGU | 21.1 nM | 17.4 nM | – | –
2 | CUCAUCCACGCGGCCGCCACUAUAUUGUGGUGUGAGUGUGACGUAUUACAUGAGGAUCACCCAUGUAGGACCGGGCGUGGAUGAG | – | – | 34.6 nM | 308 nM
3 | GAACAGUCGGACAUGAGGAUCACCCAUGUGCGAGGACCGGUACGGCCGCCACUCGACAAGGGCGGUCCCGAAGCGAACAUACGCG | – | – | 23.8 nM | 14.7 nM
4 | GAGGAAACUCACAUGAGGAUCACCCAUGUACGAGGACCGGUACGGCCGCCACUCGAAACCAUGGGCGGUAGUACAUGGAAACAUG | – | – | 72.3 nM | 263 nM
5 | GAGUCCGCGGCGGCCGCCACUCGCGAUAUAACAUGAUAUCAGGACAUGAGGAUCACCCAUGUCACGAGGACCGGGCCGAUCCUCA | 28 nM | 17.6 nM | – | –
6 | GCAUCCUAGUCGGCCGCCACUGCAUCACCAGUGGCAGGUGAUCAACAUGAGGAUCACCCAUGUAGCAGGACCGGGACUAGGAUGC | 135 nM | 43.7 nM | – | –
7 | GCUACAUGAGGAUCACCCAUGUAUGCGAGCCGAGGACCGGUACGGCCGCCACUCGCUUAACAUGAGGAUCACCCAUGUUUCUCGG | 169 nM | 125 nM | – | –
8 | GCUGGACUUUCGGCCGCCACUGAGAGAGUCGUGUGAACAUGAGGAUCACCCAUGUAAUAUAUAUACAGGACCGGGAGGGUUGUGC | – | – | 11.8 nM | 11.9 nM
9 | GGAAACCCGACGGCCGCCACUAACGGUCUCAAAAGAGGUUGAACACAUGAGGAUCACCCAUGUAAUAGGACCGGGUCGUGUGAAA | 20.3 nM | 18.5 nM | – | –
10 | GGAGUAGGAAACUAUUCCAAUCCUCGUGAACGAGGACCGGUACGGCCGCCACUCGAUAAUUAAUAACAUGAGGAUCACCCAUGUA | – | – | 83.7 nM | 121 nM
11 | GGGAGGUAGGCGGCCGCCACUGAUUUUCAUAUAUAUAUAACAUGAGGAUCACCCAUGUAGAUAUGCAGGACCGGGCCUGUUUUUU | 23.9 nM | 19.3 nM | – | –
12 | GGUUACUCUACGGCCGCCACUGAACAUGAGGAUCACCCAUGUAAUGUUCAGUAGUCUUUAGACAACAGGACCGGGUAGUGUAACC | 228 nM | 215 nM | – | –
13 | GGUUACUCUACGGCCGCCACUGUCAUGUAAAGAUACCUGUACAUGACAUGAGGAUCACCCAUGUGCAGGACCGGGUAGUGUAACC | 152 nM | 130 nM | – | –
14 | GUCCUCAUGACGGCCGCCACUAAACAUGAGGAUCACCCAUGUAAUGAUCCAUUAAAUGAUAAUAGUAGGACCGGGUCAAAAUAAA | 477 nM | 669 nM | – | –
15 | UAUUAUCAGUCGGCCGCCACUGUCACAUGAGGAUCACCCAUGUAACUUGGGUUAUAUUUAAUAUACAGGACCGGGACAAAGGCUA | – | – | 58.6 nM | 115 nM
16 | UCGGAUGCGGCGGCCGCCACUCGCGGAUAACGAUAGCUUAACAUGAGGAUCACCCAUGUGUCAUGGAGGACCGGGCCCAUACCGU | 23.4 nM | 20.7 nM | – | –
17 | UGCAUUAUACAUGGAUCACCCAUGUAGACACGAGGACCGGUACGGCCGCCACUCGGAAGAGGGAACAUGAGGAUCACCCAUGUGA | 52.5 nM | 51.5 nM | – | –
18 | UGUAUUACGAAAGUAGUACAUCGUGUUCGACGAGGACCGGUACGGCCGCCACUCGGACAUGAGGAUCACCCAUGUAGCGAAAGCU | 158 nM | 256 nM | – | –
19 | UGUCAGCGAAAGUUGACAUGUCUUACCGGUCGAGGACCGGUACGGCCGCCACUCGAUCACUCGCACAUGAGGAUCACCCAUGUCG | 12.4 nM | 11.7 nM | – | –
20 | UGUCAGCGAAAGUUGACAUGUCUUACCGGUCGAGGACCGGUACGGCCGCCACUCGAUCACUCGCACAUGAGGAUCACCCAUGUUG | 18.9 nM | 14.3 nM | – | –
21 | UGUCAGCGAAAGUUGACAUGUCUUGCUGGUCGAGGACCGGUACGGCCGCCACUCGAUCUCUCGCACAUGAGGAUCACCCAUGUUG | 12.6 nM | 13.4 nM | – | –
22 | UGUCAUGGAAACAUGACAGGUCUUACCGGUCGAGGACCGGUACGGCCGCCACUCGAUUGGUGGCACAUGAGGAUCACCCAUGUUA | 29 nM | 26.7 nM | – | –
23 | UUAGUAACGACGGCCGCCACUGAAUUUGAACAUGAGGAUCACCCAUGUAGAGAUCCUAGAAUAAACAGGACCGGGUCUGAUAAUG | – | – | 95.7 nM | 118 nM
24 | UUCAGCUAGUCGGCCGCCACUACAUGAGGAUCACCCAUGUCGGUCCUCACUGCUUCGGCAGUGUGUAGGACCGGGACUAGCUGAG | – | – | 72.3 nM | 720 nM
25 | UUCGUAUUGUCGGCCGCCACUGCAACAUGAGGAUCACCCAUGUAAAUUUGGGAGUAGUUAUAUUACAGGACCGGGACAAUAGUAA | – | – | 102 nM | 139 nM
